According to ChEMBL document CHEMBL3044625, “Non-target-site-based resistance to ALS-inhibiting herbicides in six Bromus rigidus populations from Western Australian cropping fields” (Pest Manag Sci, 2012):
Calls of active or inactive are those of the source. No cut-off for these calls is given here.

Columns and labels:
[1] = system: Bromus diandrus var. rigidus; assay: Herbicidal activity against ALS-inhibiting herbicide-resistant two-leaf stage Bromus diandrus var. rigidus biotype R4 seedlings exposed to compound spraying in absence of 1000 g/ha cytochrome P450 inhibitor malathion measured […]; type: functional
How it was run: (§1)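 Seeds were germinated on 1% water agar for 7–10 days at ambient conditions, then sprayed at the 2–3-leaf stage. Malathion at 1000 g ha−1 was sprayed 30 min before the herbicide, or omitted. Herbicide doses were 18.75–600 g ha−1. Survival and dried above-ground biomass were assessed 21 days after treatment, with two replicates. LD50 came from non-linear regression, and R/S is the ratio of resistant to susceptible LD50.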

[2] = system: Bromus diandrus var. rigidus; assay: Herbicidal activity against ALS-inhibiting herbicide-resistant two-leaf stage Bromus diandrus var. rigidus biotype R3 seedlings exposed to compound spraying in absence of 1000 g/ha cytochrome P450 inhibitor malathion measured […]; type: functional; how it was run: as §1
[3] = system: Bromus diandrus var. rigidus; assay: Herbicidal activity against ALS-inhibiting herbicide-resistant two-leaf stage Bromus diandrus var. rigidus biotype R2 seedlings exposed to compound spraying in absence of 1000 g/ha cytochrome P450 inhibitor malathion measured […] after compound spraying; type: functional; how it was run: as §1
[4] = system: Bromus diandrus var. rigidus; assay: Herbicidal activity against ALS-inhibiting herbicide-resistant two-leaf stage Bromus diandrus var. rigidus biotype R1 seedlings exposed to compound spraying in absence of 1000 g/ha cytochrome P450 inhibitor malathion measured […]; type: functional; how it was run: as §1
[5] = system: Bromus diandrus var. rigidus; assay: Herbicidal activity against ALS-inhibiting herbicide-susceptible two-leaf stage Bromus diandrus var. rigidus seedlings exposed to compound spraying in absence of 1000 g/ha cytochrome P450 inhibitor malathion measured […] after compound spraying; type: functional; how it was run: as §1
[6] = system: Bromus diandrus var. rigidus; assay: Herbicidal activity against ALS-inhibiting herbicide-resistant two-leaf stage Bromus diandrus var. rigidus biotype R6 seedlings assessed as reduction in above-ground biomass exposed to compound spraying in presence of 1000 g/ha cytochrome P450 inhibitor malathion measured […]; type: functional, organism-based; how it was run: as §1
[7] = system: Bromus diandrus var. rigidus; assay: Herbicidal activity against ALS-inhibiting herbicide-resistant two-leaf stage Bromus diandrus var. rigidus biotype R5 seedlings assessed as reduction in above-ground biomass exposed to compound spraying in presence of 1000 g/ha cytochrome P450 inhibitor malathion measured […]; type: functional, organism-based; how it was run: as §1
[8] = system: Bromus diandrus var. rigidus; assay: Herbicidal activity against ALS-inhibiting herbicide-resistant two-leaf stage Bromus diandrus var. rigidus biotype R4 seedlings assessed as reduction in above-ground biomass exposed to compound spraying in presence of 1000 g/ha cytochrome P450 inhibitor malathion measured […]; type: functional, organism-based; how it was run: as §1
[9] = system: Bromus diandrus var. rigidus; assay: Herbicidal activity against ALS-inhibiting herbicide-resistant two-leaf stage Bromus diandrus var. rigidus biotype R3 seedlings assessed as reduction in above-ground biomass exposed to compound spraying in presence of 1000 g/ha cytochrome P450 inhibitor malathion measured […]; type: functional, organism-based; how it was run: as §1
[10] = system: Bromus diandrus var. rigidus; assay: Herbicidal activity against ALS-inhibiting herbicide-resistant two-leaf stage Bromus diandrus var. rigidus biotype R1 seedlings assessed as reduction in above-ground biomass exposed to compound spraying in presence of 1000 g/ha cytochrome P450 inhibitor malathion measured […]; type: functional, organism-based; how it was run: as §1
[11] = system: Bromus diandrus var. rigidus; assay: Herbicidal activity against ALS-inhibiting herbicide-resistant two-leaf stage Bromus diandrus var. rigidus biotype R2 seedlings assessed as reduction in above-ground biomass exposed to compound spraying in presence of 1000 g/ha cytochrome P450 inhibitor malathion measured […]; type: functional, organism-based; how it was run: as §1
[12] = system: Bromus diandrus var. rigidus; assay: Resistance index, ratio of LD50 for ALS-inhibiting herbicide-resistant two-leaf stage Bromus diandrus var. rigidus biotype R2 in absence of 1000 g/ha cytochrome P450 inhibitor malathion to LD50 for ALS-inhibiting herbicide-susceptible two-leaf stage Bromus diandrus var. rigidus in absence of 1000 g/ha cytochrome P450 inhibitor malathion; type: functional; how it was run: as §1
[13] = system: Bromus diandrus var. rigidus; assay: Resistance index, ratio of LD50 for ALS-inhibiting herbicide-resistant two-leaf stage Bromus diandrus var. rigidus biotype R1 in absence of 1000 g/ha cytochrome P450 inhibitor malathion to LD50 for ALS-inhibiting herbicide-susceptible two-leaf stage Bromus diandrus var. rigidus in absence of 1000 g/ha cytochrome P450 inhibitor malathion; type: functional; how it was run: as §1
[14] = system: Bromus diandrus var. rigidus; assay: Herbicidal activity against ALS-inhibiting herbicide-resistant two-leaf stage Bromus diandrus var. rigidus biotype R6 seedlings exposed to compound spraying in presence of 1000 g/ha cytochrome P450 inhibitor malathion measured […]; type: functional; how it was run: as §1
[15] = system: Bromus diandrus var. rigidus; assay: Herbicidal activity against ALS-inhibiting herbicide-resistant two-leaf stage Bromus diandrus var. rigidus biotype R5 seedlings exposed to compound spraying in presence of 1000 g/ha cytochrome P450 inhibitor malathion measured […]; type: functional; how it was run: as §1
[16] = system: Bromus diandrus var. rigidus; assay: Herbicidal activity against ALS-inhibiting herbicide-resistant two-leaf stage Bromus diandrus var. rigidus biotype R4 seedlings exposed to compound spraying in presence of 1000 g/ha cytochrome P450 inhibitor malathion measured […] after compound spraying; type: functional; how it was run: as §1
[17] = system: Bromus diandrus var. rigidus; assay: Resistance index, ratio of LD50 for ALS-inhibiting herbicide-resistant two-leaf stage Bromus diandrus var. rigidus biotype R6 in presence of 1000 g/ha cytochrome P450 inhibitor malathion to LD50 for ALS-inhibiting herbicide-susceptible two-leaf stage Bromus diandrus var. rigidus in presence of 1000 g/ha cytochrome P450 inhibitor malathion; type: functional; how it was run: as §1
[18] = system: Bromus diandrus var. rigidus; assay: Resistance index, ratio of LD50 for ALS-inhibiting herbicide-resistant two-leaf stage Bromus diandrus var. rigidus biotype R5 in presence of 1000 g/ha cytochrome P450 inhibitor malathion to LD50 for ALS-inhibiting herbicide-susceptible two-leaf stage Bromus diandrus var. rigidus in presence of 1000 g/ha cytochrome P450 inhibitor malathion; type: functional; how it was run: as §1
[19] = system: Bromus diandrus var. rigidus; assay: Resistance index, ratio of LD50 for ALS-inhibiting herbicide-resistant two-leaf stage Bromus diandrus var. rigidus biotype R4 in presence of 1000 g/ha cytochrome P450 inhibitor malathion to LD50 for ALS-inhibiting herbicide-susceptible two-leaf stage Bromus diandrus var. rigidus in presence of 1000 g/ha cytochrome P450 inhibitor malathion; type: functional; how it was run: as §1
[20] = system: Bromus diandrus var. rigidus; assay: Resistance index, ratio of LD50 for ALS-inhibiting herbicide-resistant two-leaf stage Bromus diandrus var. rigidus biotype R3 in presence of 1000 g/ha cytochrome P450 inhibitor malathion to LD50 for ALS-inhibiting herbicide-susceptible two-leaf stage Bromus diandrus var. rigidus in presence of 1000 g/ha cytochrome P450 inhibitor malathion; type: functional; how it was run: as §1
[21] = system: Bromus diandrus var. rigidus; assay: Resistance index, ratio of LD50 for ALS-inhibiting herbicide-resistant two-leaf stage Bromus diandrus var. rigidus biotype R2 in presence of 1000 g/ha cytochrome P450 inhibitor malathion to LD50 for ALS-inhibiting herbicide-susceptible two-leaf stage Bromus diandrus var. rigidus in presence of 1000 g/ha cytochrome P450 inhibitor malathion; type: functional; how it was run: as §1
[22] = system: Bromus diandrus var. rigidus; assay: Resistance index, ratio of LD50 for ALS-inhibiting herbicide-resistant two-leaf stage Bromus diandrus var. rigidus biotype R1 in presence of 1000 g/ha cytochrome P450 inhibitor malathion to LD50 for ALS-inhibiting herbicide-susceptible two-leaf stage Bromus diandrus var. rigidus in presence of 1000 g/ha cytochrome P450 inhibitor malathion; type: functional; how it was run: as §1
[23] = system: Bromus diandrus var. rigidus; assay: Resistance index, ratio of LD50 for ALS-inhibiting herbicide-resistant two-leaf stage Bromus diandrus var. rigidus biotype R6 in absence of 1000 g/ha cytochrome P450 inhibitor malathion to LD50 for ALS-inhibiting herbicide-susceptible two-leaf stage Bromus diandrus var. rigidus in absence of 1000 g/ha cytochrome P450 inhibitor malathion; type: functional; how it was run: as §1
[24] = system: Bromus diandrus var. rigidus; assay: Resistance index, ratio of LD50 for ALS-inhibiting herbicide-resistant two-leaf stage Bromus diandrus var. rigidus biotype R5 in absence of 1000 g/ha cytochrome P450 inhibitor malathion to LD50 for ALS-inhibiting herbicide-susceptible two-leaf stage Bromus diandrus var. rigidus in absence of 1000 g/ha cytochrome P450 inhibitor malathion; type: functional; how it was run: as §1
[25] = system: Bromus diandrus var. rigidus; assay: Resistance index, ratio of LD50 for ALS-inhibiting herbicide-resistant two-leaf stage Bromus diandrus var. rigidus biotype R4 in absence of 1000 g/ha cytochrome P450 inhibitor malathion to LD50 for ALS-inhibiting herbicide-susceptible two-leaf stage Bromus diandrus var. rigidus in absence of 1000 g/ha cytochrome P450 inhibitor malathion; type: functional; how it was run: as §1
[26] = system: Bromus diandrus var. rigidus; assay: Resistance index, ratio of LD50 for ALS-inhibiting herbicide-resistant two-leaf stage Bromus diandrus var. rigidus biotype R3 in absence of 1000 g/ha cytochrome P450 inhibitor malathion to LD50 for ALS-inhibiting herbicide-susceptible two-leaf stage Bromus diandrus var. rigidus in absence of 1000 g/ha cytochrome P450 inhibitor malathion; type: functional; how it was run: as §1
[27] = system: Bromus diandrus var. rigidus; assay: Herbicidal activity against ALS-inhibiting herbicide-resistant two-leaf stage Bromus diandrus var. rigidus biotype R3 seedlings exposed to compound spraying in presence of 1000 g/ha cytochrome P450 inhibitor malathion measured […]; type: functional; how it was run: as §1
[28] = system: Bromus diandrus var. rigidus; assay: Herbicidal activity against ALS-inhibiting herbicide-resistant two-leaf stage Bromus diandrus var. rigidus biotype R2 seedlings exposed to compound spraying in presence of 1000 g/ha cytochrome P450 inhibitor malathion measured […]; type: functional; how it was run: as §1
[29] = system: Bromus diandrus var. rigidus; assay: Herbicidal activity against ALS-inhibiting herbicide-resistant two-leaf stage Bromus diandrus var. rigidus biotype R1 seedlings exposed to compound spraying in presence of 1000 g/ha cytochrome P450 inhibitor malathion measured […]; type: functional; how it was run: as §1
[30] = system: Bromus diandrus var. rigidus; assay: Herbicidal activity against ALS-inhibiting herbicide-susceptible two-leaf stage Bromus diandrus var. rigidus seedlings exposed to compound spraying in presence of 1000 g/ha cytochrome P450 inhibitor malathion measured […]; type: functional; how it was run: as §1
[31] = system: Bromus diandrus var. rigidus; assay: Herbicidal activity against ALS-inhibiting herbicide-resistant two-leaf stage Bromus diandrus var. rigidus biotype R6 seedlings exposed to compound spraying in absence of 1000 g/ha cytochrome P450 inhibitor malathion measured […]; type: functional; how it was run: as §1
[32] = system: Bromus diandrus var. rigidus; assay: Herbicidal activity against ALS-inhibiting herbicide-resistant two-leaf stage Bromus diandrus var. rigidus biotype R5 seedlings exposed to compound spraying in absence of 1000 g/ha cytochrome P450 inhibitor malathion measured […]; type: functional; how it was run: as §1

SMILES: CCS(=O)(=O)c1nc2ccccn2c1S(=O)(=O)NC(=O)Nc1nc(OC)cc(OC)n1 [SULFOSULFURON]
- LD50 [1]: 239 g/ha
- LD50 [2]: 173 g/ha
- LD50 [3]: 166 g/ha
- LD50 [4]: 183 g/ha
- LD50 [5]: 21 g/ha
- Activity [6]: Active
- Activity [7]: Active
- Activity [8]: Active
- Activity [9]: Active
- Activity [10]: Active
- Activity [11]: Active
- Ratio [12]: 7.9
- Ratio [13]: 8.7
- LD50 [14]: 11 g/ha
- LD50 [15]: 12 g/ha
- LD50 [16]: 13 g/ha
- Ratio [17]: 1.8
- Ratio [18]: 2
- Ratio [19]: 2.1
- Ratio [20]: 2.6
- Ratio [21]: 1.6
- Ratio [22]: 2.6
- Ratio [23]: 6
- Ratio [24]: 6.6
- Ratio [25]: 11.3
- Ratio [26]: 8.2
- LD50 [27]: 16 g/ha
- LD50 [28]: 10 g/ha
- LD50 [29]: 16 g/ha
- LD50 [30]: 6 g/ha
- LD50 [31]: 127 g/ha
- LD50 [32]: 140 g/ha
